Data on one molecule can be found in ChEMBL document CHEMBL4007420, “Structural Optimization and Pharmacological Evaluation of Inhibitors Targeting Dual-Specificity Tyrosine Phosphorylation-Regulated Kinases (DYRK) and CDC-like kinases (CLK) in Glioblastoma” (J Med Chem, 2017).

Calls of active or inactive are those of the source. The calls are words filed in the database; no cut-off is given here.

For experiment [1], the system named is U-251. The experiment can be described thus: Antiinvasive activity in human U251 cells assessed as velocity of invasion at 10 uM measured up to 20 hrs by matrigel assay (reference value: 1151 to 1710 micrometer/hr). Format: functional.
In experiment [2] the test system is U-251. The experiment in a line: Cytotoxicity against human U251 cells assessed as reduction in cell viability after 3 days by Alamar blue assay. In kind it is functional, cell-based. The settings on record: U-251, 72 h.
Experiment [3] has as its target Dual specificity tyrosine-phosphorylation-regulated kinase 1B (Homo sapiens, UniProt Q9Y463). The experiment in a line: Inhibition of DYRK1B (unknown origin) using woodtide as substrate after 40 mins in presence of [gamma-33P]ATP by microbeta scintillation counting.
Experiment [4] has as its system U-251. The experiment in a line: Antiinvasive activity in human U251 cells assessed as velocity of invasion at 1 uM measured up to 20 hrs by matrigel assay (reference value: 1151 to 1710 micrometer/hr). Format: functional.
The test system of experiment [5] is U-251. The experiment in a line: Antimigratory activity in human U251 cells at 5 uM measured up to 20 hrs by wound scratch assay. Format: functional. The settings on record: U-251, 20 h. The procedure, abridged: (§1)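 Wound-healing migration assay: cell movement across the wound is measured as velocity (µm/h). Compounds were tested at 0, 1.0, 5.0 and 10.0 µM. Values are mean ± SEM of 3 independent experiments.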

Experiment [6] deals with A 172. The experiment in a line: Antiinvasive activity in human A172 cells measured up to 20 hrs by matrigel assay. In kind it is functional, cell-based.
For a further experiment, the species on record is Homo sapiens. The experiment in a line: Inhibition of tubulin (unknown origin) polymerization.
The target in experiment [7] is Mitogen-activated protein kinase 14 (Homo sapiens) (UniProt Q16539). The experiment can be described thus: Stabilization of MAPK p38alpha in human U251 cell lysate at 10 uM preincubated for 1 hr followed by incubation at 40 to 70 degreeC for 3 mins by cellular thermal shift assay.
Chain of Mitogen-activated protein kinase 14 (Homo sapiens) (Q16539 whole entry): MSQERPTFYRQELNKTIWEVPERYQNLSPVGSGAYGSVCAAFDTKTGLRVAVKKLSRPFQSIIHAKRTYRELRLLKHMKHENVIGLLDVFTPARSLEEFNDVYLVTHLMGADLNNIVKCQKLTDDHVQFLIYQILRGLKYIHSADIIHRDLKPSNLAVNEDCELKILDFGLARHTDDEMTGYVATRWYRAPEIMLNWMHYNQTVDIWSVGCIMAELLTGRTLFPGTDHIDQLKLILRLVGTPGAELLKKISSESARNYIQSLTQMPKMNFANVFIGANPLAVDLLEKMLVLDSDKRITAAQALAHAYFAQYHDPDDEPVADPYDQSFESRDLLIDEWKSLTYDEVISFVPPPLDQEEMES
The nature of experiment [8]: Antimigratory activity in patient-derived RN1 cells at 5 uM measured up to 20 hrs by wound scratch assay. Format: functional. Particulars: Homo sapiens, RN1, 20 h. The procedure, abridged: as §1
For experiment [9], the system named is U-251. The experiment can be described thus: Antimigratory activity in human U251 cells assessed as velocity of migration at 1 uM measured up to 20 hrs by wound scratch assay (reference value: 2159 to 2653 micrometer/hr). Format: functional. A digest of the protocol:
as §1

Experiment [10] concerns A 172. The experiment can be described thus: Antiinvasive activity in human A172 cells assessed as velocity of invasion at 10 uM measured up to 20 hrs by matrigel assay (reference value: 2659 to 3047 micrometer/hr). Format: functional.
Experiment [11] concerns the target Dual specificity tyrosine-phosphorylation-regulated kinase 1A (Homo sapiens, UniProt Q13627). The experiment can be described thus: Binding affinity to DYRK1A in human U251 […] preincubated for 1 hr followed by incubation at 54 degreeC for 3 mins by isothermal dose-response fingerprint assay. A digest of the protocol: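 Isothermal dose-response fingerprint: intact U251 cells were treated for 1 h across 0–20 µM, then heated at 54 °C. The soluble fraction was extracted with aqueous buffer and DYRK1A was detected by Western blot. Results are mean ± SEM of 2 independent experiments.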

Experiment [12] concerns the target T1, Dual specificity tyrosine-phosphorylation-regulated kinase 2 (Homo sapiens) (UniProt Q92630).
T1 sequence (whole entry): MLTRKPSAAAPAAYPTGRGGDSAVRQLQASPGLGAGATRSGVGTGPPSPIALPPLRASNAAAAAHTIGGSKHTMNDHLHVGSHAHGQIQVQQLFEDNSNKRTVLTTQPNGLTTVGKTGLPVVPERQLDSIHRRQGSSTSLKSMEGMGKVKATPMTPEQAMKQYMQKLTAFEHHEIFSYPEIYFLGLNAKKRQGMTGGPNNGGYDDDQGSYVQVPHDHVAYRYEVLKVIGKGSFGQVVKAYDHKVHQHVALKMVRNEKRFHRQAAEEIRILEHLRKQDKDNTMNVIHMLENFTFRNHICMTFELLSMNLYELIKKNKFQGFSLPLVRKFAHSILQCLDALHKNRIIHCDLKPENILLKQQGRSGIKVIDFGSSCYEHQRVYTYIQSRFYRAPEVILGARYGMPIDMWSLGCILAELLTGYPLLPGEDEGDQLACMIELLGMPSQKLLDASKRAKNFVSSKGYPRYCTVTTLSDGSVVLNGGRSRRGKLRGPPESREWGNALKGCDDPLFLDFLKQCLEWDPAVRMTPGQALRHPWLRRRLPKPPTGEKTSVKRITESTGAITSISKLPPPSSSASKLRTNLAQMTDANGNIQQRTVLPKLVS
The experiment in a line: Stabilization of DYRK2 in human U251 cell lysate at 10 uM preincubated for 1 hr followed by incubation at 40 to 70 degreeC for 3 mins by cellular thermal shift assay.

Experiment [13] relates to U-251. The experiment in a line: Antiinvasive activity in human U251 cells measured up to 20 hrs by matrigel assay. In kind it is functional, cell-based.
The test system of experiment [14] is A 172. The experiment can be described thus: Antimigratory activity in human A172 cells assessed as velocity of migration at 1 uM measured up to 20 hrs by wound scratch assay (reference value: 2650 to 3123 micrometer/hr). In kind it is functional. A digest of the protocol: as §1
Experiment [15] deals with U-251. The experiment in a line: Antiinvasive activity in human U251 cells assessed as velocity of invasion at 5 uM measured up to 20 hrs by matrigel assay (reference value: 1151 to 1710 micrometer/hr). In kind it is functional.

Chain of Dual specificity tyrosine-phosphorylation-regulated kinase 1B (Q9Y463 whole entry): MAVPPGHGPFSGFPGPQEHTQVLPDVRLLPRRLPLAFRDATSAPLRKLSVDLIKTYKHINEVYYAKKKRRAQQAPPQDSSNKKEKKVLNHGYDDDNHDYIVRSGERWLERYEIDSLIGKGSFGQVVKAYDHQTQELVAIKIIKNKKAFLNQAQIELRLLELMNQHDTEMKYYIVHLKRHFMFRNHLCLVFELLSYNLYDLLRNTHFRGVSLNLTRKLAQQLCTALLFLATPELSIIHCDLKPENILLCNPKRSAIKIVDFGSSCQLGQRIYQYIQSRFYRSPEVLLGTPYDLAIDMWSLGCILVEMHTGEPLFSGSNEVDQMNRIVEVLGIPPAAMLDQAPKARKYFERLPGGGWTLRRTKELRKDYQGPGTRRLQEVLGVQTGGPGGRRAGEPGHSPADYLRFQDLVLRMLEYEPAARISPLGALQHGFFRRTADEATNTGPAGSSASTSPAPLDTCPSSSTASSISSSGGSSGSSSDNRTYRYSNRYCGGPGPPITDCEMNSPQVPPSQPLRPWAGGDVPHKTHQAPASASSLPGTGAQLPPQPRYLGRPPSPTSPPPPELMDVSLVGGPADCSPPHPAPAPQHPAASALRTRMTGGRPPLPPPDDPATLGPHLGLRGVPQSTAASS

Regarding `Nc1ccc(-c2cnc3[nH]cc(-c4ccc(O)cc4)c3c2)cc1`, the Activity in the experiment on U-251 [1] is listed as -149 um/hr; in the experiment with U-251 [4] it was 1139 um/hr; with U-251 [9] it was 1247 um/hr; with A 172 [10] it was 714 um/hr; with A 172 [14], 2828 um/hr; in the experiment with U-251 [15], 234 um/hr. The EC50 in the experiment with U-251 [2] fell in the range of 1600 to 4600 nM. Also, the IC50 is 32 nM in [3] and 711 nM in experiment [11]. Further, the inhibition at 5 µM (with U-251 [5]; in experiment [8]) was greater than 75% throughout. Moreover, the inhibition entry with A 172 [6] and in the experiment with U-251 [13] was “Dose-dependent effect” in each case. The inhibition result in the experiment listed under Homo sapiens is “inactive”. Moreover, the outcome in experiment [7] was inactive. Further, in experiment [12], the outcome was Active.
